Key:
Mus musculus [1] = assay: Body weight of mice on day 14 following peroral administration at 10 mg/kg, twice a day; n = 12; format: functional; conditions: route oral
How it was run: (§1)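 Chronic study in DIO mice fed a high-fat diet ad libitum. Dosing was by oral gavage, bid for 14 days, in 4 mL/kg of 1% Tween-80 in water, with vehicle controls. Body weight and food intake were recorded on days 1, 4, 7, 11 and 14. Body-weight change is in grams relative to day 0, and % change is relative to vehicle. Mean ± SEM, n = 12.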

[2] = Concentration in brain of mice,1 hour after administration of final dose at 30 mg/kg, twice a day; format: ADME, organism-based; design: dose 30 mg/kg; conditions: mouse, read-out: Cmax
How it was run: (§2)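 DIO mice received the test compound orally, bid, in 1% Tween-80 in water for 14 days. Plasma and brain drug concentrations were measured 1 h (taken as Cmax) or 17 h after the final dose on day 14. Mean ± SEM, n = 3.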

[3] = target: T1, Melanin-concentrating hormone receptor 1 (Homo sapiens, UniProt Q99705); assay: Inhibition of melanin concentrating hormone receptor 1 from human neuronal IMR-32 cells; format: cell-based
[4] = Concentration in plasma of mice,1 hour after administration of final dose at 10 mg/kg, twice a day; format: ADME, organism-based; design: dose 10 mg/kg; conditions: mouse, read-out: Cmax; how it was run: as §2
[5] = target: T1, Melanin-concentrating hormone receptor 1; assay: Inhibition of melanin concentrating hormone receptor 1-mediated [Ca2+] release in human neuronal IMR-32 cells; format: functional, cell-based
[6] = Concentration in plasma of mice,1 hour after administration of final dose at 30 mg/kg, twice a day; format: ADME, organism-based; design: dose 30 mg/kg; conditions: mouse, read-out: Cmax; how it was run: as §2
[7] = Concentration in brain of mice,1 hour after administration of final dose at 10 mg/kg, twice a day; format: ADME, organism-based; design: dose 10 mg/kg; conditions: mouse, read-out: Cmax; how it was run: as §2
Mus musculus [8] = assay: Change in body weight of mice on day 14 following peroral administration at 10 mg/kg, twice a day; n = 12; body weight at day 0 = 44.7 g; format: functional; conditions: route oral; how it was run: as §1
[9] = Concentration in plasma of mice,17 hours after administration of final dose at 10 mg/kg, twice a day; format: ADME, organism-based; design: dose 10 mg/kg; conditions: mouse, read-out: Cmax; how it was run: as §2
[10] = Area under concentration time curve in brain of mice following peroral administration at 10 mg/kg; n=3; format: ADME, organism-based; design: dose 10 mg/kg, route oral; conditions: mouse, in vivo, po
How it was run: (§3)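 DIO mice given a single 10 mg/kg oral dose in 1% Tween-80 in water. Plasma and brain drug levels were measured over time. Cmax is the average of the three mice with the highest concentrations. AUC0-t was calculated by the linear trapezoidal rule, and the residual area (Ct/β) was added to give AUC0-∞. C12h is the brain level at 12 h postdose.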

[11] = Area under concentration time curve in plasma of mice following peroral administration at 10 mg/kg; n=3; format: ADME, organism-based; design: dose 10 mg/kg, route oral; conditions: mouse, in vivo, po; how it was run: as §3
[12] = Concentration in plasma of mice,17 hours after administration of final dose at 30 mg/kg, twice a day; format: ADME, organism-based; design: dose 30 mg/kg; conditions: mouse, read-out: Cmax; how it was run: as §2
Mus musculus [13] = assay: Body weight of mice on day 14 following peroral administration at 30 mg/kg, twice a day; n = 12; format: functional; conditions: route oral; how it was run: as §1
[14] = Concentration in brain of mice,17 hours after administration of final dose at 10 mg/kg, twice a day; format: ADME, organism-based; design: dose 10 mg/kg; conditions: mouse, read-out: Cmax; how it was run: as §2
Mus musculus [15] = assay: Change in body weight of mice on day 14 following peroral administration at 30 mg/kg, twice a day; n = 12; body weight at day 0 = 45 g; format: functional; conditions: route oral; how it was run: as §1
[16] = Maximum concentration in brain of mice at 12 hours following peroral administration at 10 mg/kg; n=3; format: ADME, organism-based; design: dose 10 mg/kg, route oral; conditions: mouse, po; how it was run: as §3
[17] = Concentration in brain of mice,17 hours after administration of final dose at 30 mg/kg, twice a day; format: ADME, organism-based; design: dose 30 mg/kg; conditions: mouse, read-out: Cmax; how it was run: as §2
[18] = Maximum concentration in brain of mice following peroral administration at 10 mg/kg; n=3; format: ADME, organism-based; design: dose 10 mg/kg, route oral; conditions: mouse, po; how it was run: as §3
[19] = Area under concentration time curve in plasma of mice following peroral administration of 10 mg/kg of the compound; format: ADME, organism-based; design: dose 10 mg/kg, route oral; conditions: mouse, in vivo, po; how it was run: as §3
[20] = Area under concentration time curve in brain of mice following peroral administration of 10 mg/kg of the compound; format: ADME, organism-based; design: dose 10 mg/kg, route oral; conditions: mouse, in vivo, po; how it was run: as §3
[21] = Maximum concentration of the compound in brain of mice following peroral administration at 10 mg/kg; n=3; format: ADME, organism-based; design: dose 10 mg/kg, route oral; conditions: mouse, po; how it was run: as §3
Mus musculus [22] = assay: Change in body weight of mice on day 14 following peroral administration at 10 mg/kg, 4 times a day; n = 12; body weight at day 0 = 43.2 g; format: functional; conditions: route oral
Mus musculus [23] = assay: Body weight of mice on day 14 following peroral administration at 10 mg/kg, 4 times a day; n = 12; format: functional; conditions: route oral

T1 sequence (Q99705 whole entry): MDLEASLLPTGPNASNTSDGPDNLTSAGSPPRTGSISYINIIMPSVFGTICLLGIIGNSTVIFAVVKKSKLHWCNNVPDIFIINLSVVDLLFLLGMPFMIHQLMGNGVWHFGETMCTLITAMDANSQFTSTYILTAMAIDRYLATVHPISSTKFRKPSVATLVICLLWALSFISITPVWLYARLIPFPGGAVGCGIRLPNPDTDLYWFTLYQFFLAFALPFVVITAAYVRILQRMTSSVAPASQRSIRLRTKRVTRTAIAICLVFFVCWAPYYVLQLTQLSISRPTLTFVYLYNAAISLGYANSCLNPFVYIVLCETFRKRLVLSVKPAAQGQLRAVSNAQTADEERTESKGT

O=C(Cc1ccc(OCc2ccccc2)cc1)Nc1ccc2cnn(CCN3CCCC3)c2c1
Body weight (Mus musculus [1]): 42.6 g
concentration at 1 h [2]: 233 ng/mL
IC50 [3]: 1.4 nM
concentration at 1 h [4]: 168 ng/mL
IC50 [5]: 11 nM
concentration at 1 h [6]: 824 ng/mL
concentration at 1 h [7]: 115 ng/mL
Activity (Mus musculus [8]): -8.25%
concentration at 17 h [9]: 0.39 ng/mL
AUC [10]: 1.33 µg/h/g
AUC [11]: 2.12 µg/h/g
concentration at 17 h [12]: 2.23 ng/mL
Body weight (Mus musculus [13]): 39.7 g
concentration at 17 h [14]: 7.02 ng/mL
Activity (Mus musculus [15]): -15.2%
Cmax [16]: 29 ng/g
concentration at 17 h [17]: 5.35 ng/mL
Cmax [18]: 177 ng/g

O=C(Cc1ccc(OCc2ccccc2)cc1)Nc1ccc2cn(CCN3CCCC3)nc2c1
IC50 [3]: 146 nM
IC50 [5]: 874 nM

O=C(CNCc1ccc(Oc2ccccc2)cc1)Nc1ccc2ncn(CCN3CCCC3)c2c1
IC50 [3]: 299 nM
AUC [19]: 1.16 µg/h/mL
IC50 [5]: 1810 nM
AUC [20]: 0.674 µg/h/g

O=C(Cc1ccc(OCc2ccccc2)cc1)Nc1cccc2nn(CCN3CCCC3)cc12
IC50 [3]: 41.4 nM
IC50 [5]: 287 nM
AUC [10]: 0.214 µg/h/g
AUC [11]: 2.09 µg/h/g
Cmax [16]: 12.3 ng/g
Cmax [18]: 214 ng/g

O=C(Cc1ccc(OCc2ccccc2)cc1)Nc1ccc2c(c1)ncn2CCN1CCCC1
IC50 [3]: 772 nM
IC50 [5]: > 10000 nM

O=C(Cc1ccc(OCc2ccccc2)cc1)Nc1ccc2nn(CCN3CCCC3)cc2c1
IC50 [3]: 1990 nM
IC50 [5]: > 10000 nM

O=C(Cc1ccc(OCc2ccccc2)cc1)Nc1ccc2ncn(CCN3CCCC3)c2c1
IC50 [3]: 161 nM
IC50 [5]: > 10000 nM
AUC [10]: 0.244 µg/h/g
AUC [11]: 0.937 µg/h/g
Cmax [21]: 54.4 ng/g

O=C(Cc1ccc(OCc2ccccc2)cc1)Nc1ccc2c(cnn2CCN2CCCC2)c1
IC50 [3]: 558 nM
IC50 [5]: > 10000 nM
AUC [10]: 10.4 µg/h/g
AUC [11]: 8.51 µg/h/g
Cmax [16]: 76 ng/g
Cmax [18]: 4260 ng/g

O=C(Cc1ccc(OCc2ccccc2)cc1)Nc1cccc2c1cnn2CCN1CCCC1
IC50 [3]: 24.5 nM
IC50 [5]: 71 nM
AUC [10]: 1.18 µg/h/g
AUC [11]: 0.611 µg/h/g
Cmax [16]: 8.11 ng/g
Cmax [18]: 464 ng/g

O=C(Cc1ccc(OCc2ccccc2)cc1)Nc1ccc2ccn(CCN3CCCC3)c2c1
IC50 [3]: 22 nM
AUC [19]: 1.37 µg/h/mL
IC50 [5]: 1470 nM
AUC [20]: 0.348 µg/h/g

CCN[C@@H](C)Cc1cccc(C(F)(F)F)c1 [DEXFENFLURAMINE]
Activity (Mus musculus [22]): -10.1%
Body weight (Mus musculus [23]): 40.4 g
